The ΔTm is the change in melting temperature against a reference sample. In general, IC50 refers to the concentration that gives 50% inhibition.

The text below walks through data of ChEMBL document CHEMBL1159058, “Triazoloacridin-6-ones as novel inhibitors of the quinone oxidoreductases NQO1 and NQO2” (Bioorg Med Chem, 2010).

Assay [1] has as its system Nucleic Acid. Description: Binding affinity to salmon sperm DNA assessed as change in melting temperature at 10 uM under low salt concentration by spectrophotometry. Format: nucleic-acid assay. To be noted: Salmonidae. In short, it runs like this:
(§1)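 Salmon sperm DNA at 20 µg/ml was treated with 10 µM compound at high (physiological) or low salt; the low-salt buffer was 7.5 mM NaH₂PO₄, 1 mM EDTA, pH 7.0. Cuvettes were heated from 37 to 98 °C with A260 read every degree. Tm change is in °C, SD from three independent experiments.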

Assay [2] deals with Nucleic Acid. In words: Binding affinity to salmon sperm DNA assessed as melting temperature at 10 uM under low salt concentration by spectrophotometry. To be noted: Salmonidae. Format: nucleic-acid assay.
Assay [3] deals with NAD(P)H dehydrogenase [quinone] 1 (Homo sapiens, UniProt P15559). In words: Inhibition of human recombinant NQO1 by spectrophotometry.
Chain of NAD(P)H dehydrogenase [quinone] 1 (P15559 whole entry): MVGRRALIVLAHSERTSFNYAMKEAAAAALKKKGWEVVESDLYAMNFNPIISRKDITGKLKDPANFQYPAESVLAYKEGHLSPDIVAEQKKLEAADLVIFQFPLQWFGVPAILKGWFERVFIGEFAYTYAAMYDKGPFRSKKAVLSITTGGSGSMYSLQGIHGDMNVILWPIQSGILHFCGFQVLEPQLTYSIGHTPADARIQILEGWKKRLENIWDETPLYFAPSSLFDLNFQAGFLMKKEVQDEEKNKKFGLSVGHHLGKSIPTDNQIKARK
Assay [4] concerns the target T1, Ribosyldihydronicotinamide dehydrogenase [quinone] (Homo sapiens, UniProt P16083).
T1 sequence (P16083 whole entry): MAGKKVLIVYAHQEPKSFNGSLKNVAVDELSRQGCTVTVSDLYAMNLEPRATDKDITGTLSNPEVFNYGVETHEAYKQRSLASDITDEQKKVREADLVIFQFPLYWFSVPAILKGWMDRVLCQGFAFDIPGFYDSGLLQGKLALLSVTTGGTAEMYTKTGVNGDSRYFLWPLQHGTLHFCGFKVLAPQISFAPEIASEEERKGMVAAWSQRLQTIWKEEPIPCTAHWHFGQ
Description: Inhibition of human recombinant NQO2 by spectrophotometry. The method, boiled down:
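Recombinant human NQO2 was diluted in 50 mM phosphate to give about 0.1 absorbance/min. Reaction mix: 50 mM phosphate pH 7.4 with 200 µM NRH as cofactor, 40 µM DCPIP and inhibitor in DMSO (1.0% v/v final), 37 °C. DCPIP reduction was followed at 600 nm.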

Assay [5] concerns HCT-116. Description: Cytotoxicity against human HCT116 cells after 24 hrs by MTT assay. The class given is functional, cell-based. As to conditions: HCT-116, 24 h. The method, boiled down: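 HCT116 cells were kept in RPMI 1640 with 10% FCS and 2 mM L-glutamine, plated at 2 × 10³ cells/well, 37 °C, 5% CO₂. Drug was given for 24 h, then removed, and cells regrew 3 days in fresh medium. Read-out was MTT for 4 h, formazan dissolved in DMSO, OD read. IC50 is 50% OD reduction vs untreated/vehicle controls. At least three repeats.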

The test system of assay [6] is HCT-116. In words: Cytotoxicity against human HCT116 cells after 96 hrs by MTT assay. Format: functional, cell-based. As to conditions: HCT-116, 96 h. The method, boiled down: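 HCT116 cells were grown in RPMI 1640 with 10% FCS and 2 mM L-glutamine, seeded at 2 × 10³ cells/well, 37 °C, 5% CO₂. Drug exposure was continuous for 4 days at 37 °C. MTT was then added for 4 h and formazan dissolved in DMSO for OD reading. IC50 is 50% OD drop relative to untreated and/or vehicle cells. At least three repeats.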
For orientation: Tetrazolium dyes change colour on reduction, which living cells bring about.

The subject of assay [7] is Nucleic Acid. In words: Binding affinity to salmon sperm DNA assessed as change in melting temperature at 10 uM under high salt concentration by spectrophotometry. Format: nucleic-acid assay. To be noted: Salmonidae. In short, it runs like this:
as §1

For `COc1cccc2c1C(=O)c1c(O)c3c(c(O)c1C2=O)C[C@@](O)(C(=O)CO)C[C@@H]3O[C@H]1C[C@H](N)[C@H](O)[C@H](C)O1`, in the assay on Nucleic Acid [1], the ΔTm came out at 8 °C. For the same molecule, in the assay on Nucleic Acid [2], the Tm amounted to 88 °C.

Regarding `O=c1c2ccccc2n2nnc3ccc(NCCc4ccccc4)c1c32`, the IC50 in assay [3] came to 3280 nM; in assay [4], 567 nM; in the assay with HCT-116 [5] it was 3500 nM; with HCT-116 [6], 803 nM. The ΔTm is 0.31 °C in the assay with Nucleic Acid [7] and 1.7 °C in the assay on Nucleic Acid [1].

In the case of `COc1ccc(Nc2ccc3nnn4c5ccccc5c(=O)c2c34)cc1`, the IC50 amounted to 98 nM in assay [4], 1900 nM in the assay on HCT-116 [5] and 630 nM in the assay on HCT-116 [6]. The results for the ΔTm in the assay on Nucleic Acid [7] and in the assay with Nucleic Acid [1] were 0.19 °C and 0.2 °C, respectively.

`COc1ccc2c(c1)c(=O)c1c(NCCN(C)C)ccc3nnn2c31`: the IC50 in assay [3] was found to be 111 nM; in assay [4] it was 1330 nM; in the assay with HCT-116 [5] it was 1000 nM; with HCT-116 [6], 333 nM. In addition, the ΔTm was found to be 0.08 °C in the assay with Nucleic Acid [7] and 2.9 °C with Nucleic Acid [1]. For the same molecule, the Tm in the assay with Nucleic Acid [2] turned out to be 83 °C.

For the molecule `CC(C)CCNc1ccc2nnn3c4ccc(Br)cc4c(=O)c1c23`, the IC50 in assay [4] is 767 nM; in the assay with HCT-116 [5], 27000 nM; in the assay on HCT-116 [6], 7000 nM. The ΔTm in the assay on Nucleic Acid [7] amounted to 0.09 °C; with Nucleic Acid [1] it was 1.9 °C.

Turning to `COc1ccc2c(c1)c(=O)c1c(NCCc3ccccc3)ccc3nnn2c31`, the 50% inhibitory concentration (IC50) in assay [3] came out at 3930 nM; in assay [4], 350 nM; with HCT-116 [5], 12500 nM; with HCT-116 [6] it was 711 nM. Besides, the ΔTm in the assay with Nucleic Acid [7] is 0.08 °C; with Nucleic Acid [1], 1.7 °C.

For `COc1ccc2c(c1)c(=O)c1c(NCCCO)ccc3nnn2c31`, the IC50 in assay [4] was 517 nM; in the assay with HCT-116 [5] it was 1500 nM; in the assay with HCT-116 [6] it was 627 nM. Besides, the ΔTm was 0.19 °C in the assay with Nucleic Acid [7] and 3.2 °C with Nucleic Acid [1].

On to `O=c1c2cc(Br)ccc2n2nnc3ccc(NCCCO)c1c32`, for which the figures for the IC50 (in assay [4]; in the assay with HCT-116 [5]; in the assay on HCT-116 [6]) were 987 nM, 2800 nM and 715 nM, respectively. For the same molecule, the ΔTm came out at 0.42 °C with Nucleic Acid [7] and 3 °C in the assay on Nucleic Acid [1].

For `C[N+](C)([O-])CCNc1ccc2nnn3c4ccc(Br)cc4c(=O)c1c23`, the IC50 in assay [4] was found to be 117 nM; in the assay with HCT-116 [5], 48000 nM; in the assay with HCT-116 [6], 12000 nM. Further, the ΔTm in the assay on Nucleic Acid [7] worked out at 0.45 °C; in the assay on Nucleic Acid [1], 0.1 °C.

With `O=c1c2ccccc2n2nnc3ccc(NCCCO)c1c32`, the IC50 in assay [4] was found to be 483 nM; with HCT-116 [5], 990 nM; with HCT-116 [6], 630 nM. Further, the ΔTm in the assay on Nucleic Acid [7] was determined as 1.48 °C; in the assay with Nucleic Acid [1], 3 °C.

As for `COc1ccc2c(c1)c(=O)c1c(NCC[N+](C)(C)[O-])ccc3nnn2c31`, the IC50 in assay [4] was 98 nM; with HCT-116 [5], 57000 nM; with HCT-116 [6], 18800 nM. For the same molecule, the ΔTm in the assay on Nucleic Acid [7] amounted to 0.3 °C; with Nucleic Acid [1], 0.15 °C. Besides, the Tm in the assay with Nucleic Acid [2] came out at 80 °C.

On to `C[N+](C)([O-])CCNc1ccc2nnn3c4ccccc4c(=O)c1c23`, for which the figures for the IC50 (in assay [4]; in the assay on HCT-116 [5]; in the assay with HCT-116 [6]) were 167 nM, 80000 nM and 23800 nM, respectively. The ΔTm in the assay with Nucleic Acid [7] was determined as 0.22 °C; in the assay with Nucleic Acid [1] it was 0.5 °C.

On to `CN(C)CCNc1ccc2nnn3c4ccc(Br)cc4c(=O)c1c23`, for which the IC50 in assay [4] worked out at 1480 nM; in the assay with HCT-116 [5], 1600 nM; with HCT-116 [6], 495 nM. For the same molecule, the ΔTm worked out at 0.2 °C with Nucleic Acid [7] and 2.6 °C in the assay with Nucleic Acid [1].

Regarding `CN(C)CCNc1ccc2nnn3c4ccccc4c(=O)c1c23`, the 50% inhibitory concentration (IC50) turned out to be 1800 nM in assay [3], 1830 nM in assay [4], 20500 nM in the assay on HCT-116 [5] and 12400 nM in the assay with HCT-116 [6]. Moreover, the ΔTm was 0.33 °C in the assay on Nucleic Acid [7] and 1.7 °C in the assay on Nucleic Acid [1].

`CC(C)CCNc1ccc2nnn3c4ccccc4c(=O)c1c23`: the IC50 was 427 nM in assay [4], 3200 nM with HCT-116 [5] and 815 nM with HCT-116 [6]. The values for the ΔTm in the assay with Nucleic Acid [7] and in the assay with Nucleic Acid [1] were 0.23 °C and 2 °C, respectively.

For `CN(C)CCNc1ccc2nnn3c4ccc(F)cc4c(=O)c1c23`, the figures for the IC50 (in assay [4]; in the assay with HCT-116 [5]; in the assay with HCT-116 [6]) were 783 nM, 1200 nM and 465 nM, respectively. For the same molecule, the ΔTm in the assay on Nucleic Acid [7] was determined as 0.03 °C; in the assay on Nucleic Acid [1], 2.6 °C.
